Assays:
A549 = test: Cytotoxicity against human A549 cells after 72 hrs by MTS assay; assay type: functional, cell-based; conditions: A549, 72 h
Method in brief: (§1)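 Triplicate wells seeded at (2–5) × 10^3 cells each, depending on growth rate, and left overnight to attach. Medium was then replaced with medium containing test compound at serial dilutions from 100 mM DMSO stocks, or 0.1% DMSO. Incubation was 72 h at 37 °C in humidified 5% CO2. MTS was added in the dark, with a 90 min read-out incubation at 37 °C.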

PANC-1 = test: Cytotoxicity against human PANC1 cells after 72 hrs by MTS assay; assay type: functional, cell-based; conditions: PANC-1, 72 h; method in brief: as §1
MCF7 = test: Cytotoxicity against human MCF7 cells after 72 hrs by MTS assay; assay type: functional, cell-based; conditions: MCF7, 72 h; method in brief: as §1
A-375 = test: Cytotoxicity against human A375 cells after 72 hrs by MTS assay; assay type: functional, cell-based; conditions: A-375, 72 h; method in brief: as §1
[1] = Cytotoxicity against human Hep3B2 cells after 72 hrs by MTS assay; assay type: functional, cell-based, Hep 3B2; conditions: Hep3B; method in brief: as §1
[2] = Cytotoxicity against human MGC cells after 72 hrs by MTS assay; assay type: functional, cell-based; method in brief: as §1
[3] = Cytotoxicity against human EC109 cells after 72 hrs by MTS assay; assay type: functional, cell-based; conditions: ECa-109, 72 h; method in brief: as §1
HaCaT = test: Cytotoxicity against human HaCaT cells after 72 hrs by MTS assay; assay type: functional, cell-based; method in brief: as §1
[4] = Cytotoxicity against human CNE1-LMP1 cells after 72 hrs by MTS assay; assay type: functional, cell-based; conditions: CNE1-LMP1, 72 h; method in brief: as §1

| Compound | IC50 (A549) [µM] | IC50 (PANC-1) [µM] | IC50 (MCF7) [µM] | IC50 (A-375) [µM] | IC50 [1] [µM] | IC50 [2] [µM] | IC50 [3] [µM] | IC50 (HaCaT) [µM] | IC50 [4] [µM] |
| --- | --- | --- | --- | --- | --- | --- | --- | --- | --- |
| CC(=O)O[C@H]1C(=O)[C@@]2(C)[C@H]([C@H](OC(=O)c3ccccc3)[C@]3(O)C[C@H](OC(=O)[C@H](O)[C@@H](NC(=O)c4ccccc4)c4ccccc4)C(C)=C1C3(C)C)[C@]1(OC(C)=O)CO[C@@H]1C[C@@H]2O [PACLITAXEL] | 0.03 | 0.0011 | 0.014 | 0.0089 | 1.6e-05 | 0.0064 | 0.14 | 0.024 | 0.0042 |
| COc1cc(=O)oc2c1[C@H](O[C@@H]1O[C@@H](C)[C@@H](C)c3oc(=O)cc(OC)c31)O[C@@H](C)[C@H]2C [INFLATIN D] | > 100 | > 100 | > 100 | > 100 | > 100 | > 100 | > 100 | > 100 | > 100 |
| CC(=O)OC[C@@]1(O)CC[C@]23C[C@H]1C[C@@H]2CC[C@H]1[C@]2(C)CO[C@H](c4ccc(O)cc4)O[C@@H]2CC[C@@]13C [INFLATIN B] | 25 | 53.2 | 75.2 | 25.5 | 7.3 | > 100 | 70.8 | 55.1 | 15 |
| C[C@@]12CO[C@H](c3ccc(O)cc3)O[C@@H]1CC[C@@]1(C)[C@H]2CC[C@H]2C[C@@H]3C[C@@]21CC[C@]3(O)CO [INFLATIN A] | 75.3 | 19.9 | 33.5 | 47.3 | 14.8 | 54.5 | 47.1 | 49.1 | 39.1 |
| COc1cc(=O)oc2c1[C@H](O)O[C@@H](C)[C@H]2C [INFLATIN C] | > 100 | > 100 | > 100 | > 100 | > 100 | > 100 | > 100 | > 100 | > 100 |
| COc1cc(=O)oc2c1[C@H](O[C@@H]1O[C@@H](C)[C@@H](C)c3oc(=O)cc(OC)c31)O[C@@H](C)[C@@H]2C [INFLATIN E] | > 100 | > 100 | > 100 | > 100 | > 100 | > 100 | > 100 | > 100 | > 100 |
| COc1cc(=O)oc2c1[C@H](O[C@@H]1O[C@@H](C)[C@H](C)c3oc(=O)cc(OC)c31)O[C@@H](C)[C@@H]2C [INFLATIN F] | > 100 | > 100 | > 100 | > 100 | 57.5 | > 100 | > 100 | > 100 | > 100 |

From ChEMBL document CHEMBL1821668, “Isolation and characterization of aphidicolin and chlamydosporol derivatives from Tolypocladium inflatum” (J Nat Prod, 2011)
